Converted amounts (≈) assume the structure as drawn.
Assays:
Format in all cases: functional
Klebsiella pneumoniae [1] = assay: Antibacterial activity against KPC-2 producing Klebsiella pneumoniae isolate 212229 after 18 hrs in presence of BPL by CLSI broth microdilution method; conditions: isolate 212229, 18 h
Summary of the method: (§1)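 CLSI broth microdilution against clinical isolates (ESBL E. coli, KPC-2 MDR K. pneumoniae, IMP-4 MDR P. aeruginosa; five per species). Iron limitation: Mueller-Hinton broth supplemented with 16 mg/liter 2,2'-bipyridyl to complex iron and induce iron uptake systems. Read-out: MIC.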

Escherichia coli [2] = assay: Selectivity index, ratio of MIC for against extended-spectrum beta-lactamase producing Escherichia coli isolate 106342 to MIC for extended-spectrum beta-lactamase producing Escherichia coli isolate 106342 in presence of BPL
Pseudomonas aeruginosa [3] = assay: Selectivity index, ratio of MIC for against IMP-4 producing Pseudomonas aeruginosa isolate 212886 to MIC for against IMP-4 producing Pseudomonas aeruginosa isolate 212886 in presence of BPL
Pseudomonas aeruginosa [4] = assay: Antibacterial activity against IMP-4 producing Pseudomonas aeruginosa isolate 207272 after 18 hrs by CLSI broth microdilution method; conditions: isolate 207272, 18 h
Escherichia coli [5] = assay: Antibacterial activity against extended-spectrum beta-lactamase producing Escherichia coli isolate 212648 after 18 hrs in presence of BPL by CLSI broth microdilution method; conditions: isolate 212648, 18 h; summary of the method: as §1
Klebsiella pneumoniae [6] = assay: Antibacterial activity against KPC-2 producing Klebsiella pneumoniae isolate 212423 after 18 hrs in presence of BPL by CLSI broth microdilution method; conditions: isolate 212423, 18 h; summary of the method: as §1
Klebsiella pneumoniae [7] = assay: Selectivity index, ratio of MIC for against KPC-2 producing Klebsiella pneumoniae isolate 212232 to MIC for against KPC-2 producing Klebsiella pneumoniae isolate 212232 in presence of BPL
Klebsiella pneumoniae [8] = assay: Antibacterial activity against KPC-2 producing Klebsiella pneumoniae isolate 212232 after 18 hrs by CLSI broth microdilution method; conditions: isolate 212232, 18 h
Pseudomonas aeruginosa [9] = assay: Antibacterial activity against IMP-4 producing Pseudomonas aeruginosa isolate 207272 after 18 hrs in presence of BPL by CLSI broth microdilution method; conditions: isolate 207272, 18 h; summary of the method: as §1
Klebsiella pneumoniae [10] = assay: Selectivity index, ratio of MIC for against KPC-2 producing Klebsiella pneumoniae isolate 209735 to MIC for against KPC-2 producing Klebsiella pneumoniae isolate 209735 in presence of BPL
Klebsiella pneumoniae [11] = assay: Antibacterial activity against KPC-2 producing Klebsiella pneumoniae isolate 212229 after 18 hrs by CLSI broth microdilution method; conditions: isolate 212229, 18 h
Escherichia coli [12] = assay: Antibacterial activity against extended-spectrum beta-lactamase producing Escherichia coli isolate 209285 after 18 hrs by CLSI broth microdilution method; conditions: isolate 209285, 18 h
Escherichia coli [13] = assay: Antibacterial activity against extended-spectrum beta-lactamase producing Escherichia coli isolate 106342 after 18 hrs in presence of BPL by CLSI broth microdilution method; conditions: isolate 106342, 18 h; summary of the method: as §1
Escherichia coli [14] = assay: Selectivity index, ratio of MIC for against extended-spectrum beta-lactamase producing Escherichia coli isolate 208687 to MIC for extended-spectrum beta-lactamase producing Escherichia coli isolate 208687 in presence of BPL
Pseudomonas aeruginosa [15] = assay: Antibacterial activity against IMP-4 producing Pseudomonas aeruginosa isolate 209321 after 18 hrs in presence of BPL by CLSI broth microdilution method; conditions: isolate 209321, 18 h; summary of the method: as §1
Escherichia coli [16] = assay: Selectivity index, ratio of MIC for against extended-spectrum beta-lactamase producing Escherichia coli isolate 212648 to MIC for extended-spectrum beta-lactamase producing Escherichia coli isolate 212648 in presence of BPL
Pseudomonas aeruginosa [17] = assay: Antibacterial activity against IMP-4 producing Pseudomonas aeruginosa isolate 209471 after 18 hrs in presence of BPL by CLSI broth microdilution method; conditions: isolate 209471, 18 h; summary of the method: as §1
Escherichia coli [18] = assay: Selectivity index, ratio of MIC for against Escherichia coli isolate 210737 to MIC for Escherichia coli isolate 210737 in presence of BPL
Escherichia coli [19] = assay: Antibacterial activity against Escherichia coli isolate 210737 after 18 hrs by CLSI broth microdilution method; conditions: isolate 210737, 18 h
Pseudomonas aeruginosa [20] = assay: Antibacterial activity against IMP-4 producing Pseudomonas aeruginosa isolate 212886 after 18 hrs by CLSI broth microdilution method; conditions: isolate 212886, 18 h
Pseudomonas aeruginosa [21] = assay: Selectivity index, ratio of MIC for against IMP-4 producing Pseudomonas aeruginosa isolate 208247 to MIC for against IMP-4 producing Pseudomonas aeruginosa isolate 208247 in presence of BPL
Pseudomonas aeruginosa [22] = assay: Selectivity index, ratio of MIC for against IMP-4 producing Pseudomonas aeruginosa isolate 209471 to MIC for against IMP-4 producing Pseudomonas aeruginosa isolate 209471 in presence of BPL
Escherichia coli [23] = assay: Antibacterial activity against extended-spectrum beta-lactamase producing Escherichia coli isolate 209285 after 18 hrs in presence of BPL by CLSI broth microdilution method; conditions: isolate 209285, 18 h; summary of the method: as §1
Escherichia coli [24] = assay: Antibacterial activity against extended-spectrum beta-lactamase producing Escherichia coli isolate 208687 after 18 hrs by CLSI broth microdilution method; conditions: isolate 208687, 18 h
Pseudomonas aeruginosa [25] = assay: Antibacterial activity against IMP-4 producing Pseudomonas aeruginosa isolate 208247 after 18 hrs in presence of BPL by CLSI broth microdilution method; conditions: isolate 208247, 18 h; summary of the method: as §1
Pseudomonas aeruginosa [26] = assay: Antibacterial activity against IMP-4 producing Pseudomonas aeruginosa isolate 209321 after 18 hrs by CLSI broth microdilution method; conditions: isolate 209321, 18 h
Klebsiella pneumoniae [27] = assay: Antibacterial activity against KPC-2 producing Klebsiella pneumoniae isolate 212232 after 18 hrs in presence of BPL by CLSI broth microdilution method; conditions: isolate 212232, 18 h; summary of the method: as §1
Klebsiella pneumoniae [28] = assay: Antibacterial activity against KPC-2 producing Klebsiella pneumoniae isolate 212423 after 18 hrs by CLSI broth microdilution method; conditions: isolate 212423, 18 h
Pseudomonas aeruginosa [29] = assay: Selectivity index, ratio of MIC for against IMP-4 producing Pseudomonas aeruginosa isolate 207272 to MIC for against IMP-4 producing Pseudomonas aeruginosa isolate 207272 in presence of BPL
Escherichia coli [30] = assay: Selectivity index, ratio of MIC for against extended-spectrum beta-lactamase producing Escherichia coli isolate 209285 to MIC for extended-spectrum beta-lactamase producing Escherichia coli isolate 209285 in presence of BPL
Pseudomonas aeruginosa [31] = assay: Antibacterial activity against IMP-4 producing Pseudomonas aeruginosa isolate 212886 after 18 hrs in presence of BPL by CLSI broth microdilution method; conditions: isolate 212886, 18 h; summary of the method: as §1
Escherichia coli [32] = assay: Antibacterial activity against extended-spectrum beta-lactamase producing Escherichia coli isolate 208687 after 18 hrs in presence of BPL by CLSI broth microdilution method; conditions: isolate 208687, 18 h; summary of the method: as §1
Klebsiella pneumoniae [33] = assay: Antibacterial activity against KPC-2 producing Klebsiella pneumoniae isolate 209632 after 18 hrs in presence of BPL by CLSI broth microdilution method; conditions: isolate 209632, 18 h; summary of the method: as §1
Escherichia coli [34] = assay: Antibacterial activity against extended-spectrum beta-lactamase producing Escherichia coli isolate 106342 after 18 hrs by CLSI broth microdilution method; conditions: isolate 106342, 18 h
Klebsiella pneumoniae [35] = assay: Selectivity index, ratio of MIC for against KPC-2 producing Klebsiella pneumoniae isolate 209632 to MIC for against KPC-2 producing Klebsiella pneumoniae isolate 209632 in presence of BPL
Klebsiella pneumoniae [36] = assay: Antibacterial activity against KPC-2 producing Klebsiella pneumoniae isolate 209735 after 18 hrs in presence of BPL by CLSI broth microdilution method; conditions: isolate 209735, 18 h; summary of the method: as §1
Klebsiella pneumoniae [37] = assay: Selectivity index, ratio of MIC for against KPC-2 producing Klebsiella pneumoniae isolate 212423 to MIC for against KPC-2 producing Klebsiella pneumoniae isolate 212423 in presence of BPL
Escherichia coli [38] = assay: Antibacterial activity against Escherichia coli isolate 210737 after 18 hrs in presence of BPL by CLSI broth microdilution method; conditions: isolate 210737, 18 h; summary of the method: as §1
Klebsiella pneumoniae [39] = assay: Antibacterial activity against KPC-2 producing Klebsiella pneumoniae isolate 209735 after 18 hrs by CLSI broth microdilution method; conditions: isolate 209735, 18 h
Escherichia coli [40] = assay: Antibacterial activity against extended-spectrum beta-lactamase producing Escherichia coli isolate 212648 after 18 hrs by CLSI broth microdilution method; conditions: isolate 212648, 18 h
Klebsiella pneumoniae [41] = assay: Antibacterial activity against KPC-2 producing Klebsiella pneumoniae isolate 209632 after 18 hrs by CLSI broth microdilution method; conditions: isolate 209632, 18 h
Pseudomonas aeruginosa [42] = assay: Antibacterial activity against IMP-4 producing Pseudomonas aeruginosa isolate 208247 after 18 hrs by CLSI broth microdilution method; conditions: isolate 208247, 18 h
Pseudomonas aeruginosa [43] = assay: Antibacterial activity against IMP-4 producing Pseudomonas aeruginosa isolate 209471 after 18 hrs by CLSI broth microdilution method; conditions: isolate 209471, 18 h
Klebsiella pneumoniae [44] = assay: Selectivity index, ratio of MIC for against KPC-2 producing Klebsiella pneumoniae isolate 212229 to MIC for against KPC-2 producing Klebsiella pneumoniae isolate 212229 in presence of BPL

MIC (Klebsiella pneumoniae [1]): 1 µg/mL | MIC (Pseudomonas aeruginosa [4]): 64 µg/mL (≈ 93.1 µM) | MIC (Escherichia coli [5]): 1 µg/mL | MIC (Klebsiella pneumoniae [6]): 2 µg/mL | MIC (Klebsiella pneumoniae [8]): 2 µg/mL (≈ 2.91 µM) | MIC (Pseudomonas aeruginosa [9]): 64 µg/mL | MIC (Klebsiella pneumoniae [11]): 4 µg/mL (≈ 5.82 µM) | MIC (Escherichia coli [12]): 4 µg/mL (≈ 5.82 µM) | MIC (Escherichia coli [13]): 2 µg/mL | MIC (Pseudomonas aeruginosa [15]): > 64 µg/mL | MIC (Pseudomonas aeruginosa [17]): 64 µg/mL | MIC (Escherichia coli [19]): 2 µg/mL (≈ 2.91 µM) | MIC (Pseudomonas aeruginosa [20]): > 64 µg/mL | MIC (Escherichia coli [23]): 4 µg/mL | MIC (Escherichia coli [24]): 4 µg/mL (≈ 5.82 µM) | MIC (Pseudomonas aeruginosa [25]): 64 µg/mL | MIC (Pseudomonas aeruginosa [26]): > 64 µg/mL | MIC (Klebsiella pneumoniae [27]): 0.25 µg/mL | MIC (Klebsiella pneumoniae [28]): 4 µg/mL (≈ 5.82 µM) | MIC (Pseudomonas aeruginosa [31]): 32 µg/mL | MIC (Escherichia coli [32]): 1 µg/mL | MIC (Klebsiella pneumoniae [33]): 1 µg/mL | MIC (Escherichia coli [34]): 4 µg/mL (≈ 5.82 µM) | MIC (Klebsiella pneumoniae [36]): 2 µg/mL | MIC (Escherichia coli [38]): 1 µg/mL | MIC (Klebsiella pneumoniae [39]): 4 µg/mL (≈ 5.82 µM) | MIC (Escherichia coli [40]): 4 µg/mL (≈ 5.82 µM) | MIC (Klebsiella pneumoniae [41]): 2 µg/mL (≈ 2.91 µM) | MIC (Pseudomonas aeruginosa [42]): 64 µg/mL (≈ 93.1 µM) | MIC (Pseudomonas aeruginosa [43]): 64 µg/mL (≈ 93.1 µM)
Structure (SMILES): CC(C)C(O/N=C(\C(=O)N[C@@H]1C(=O)N(S(=O)(=O)O)[C@@H]1CSc1nc(=O)c(O)nn1C)c1csc(N)n1)c1cc(=O)c(O)cn1O (some centres undefined)
Selectivity Index (Escherichia coli [2]): 2 | Selectivity Index (Pseudomonas aeruginosa [3]): >2 | Selectivity Index (Klebsiella pneumoniae [7]): 8 | Selectivity Index (Klebsiella pneumoniae [10]): 2 | Selectivity Index (Escherichia coli [14]): 4 | Selectivity Index (Escherichia coli [16]): 4 | Selectivity Index (Escherichia coli [18]): 2 | Selectivity Index (Pseudomonas aeruginosa [21]): 1 | Selectivity Index (Pseudomonas aeruginosa [22]): 1 | Selectivity Index (Pseudomonas aeruginosa [29]): 1 | Selectivity Index (Escherichia coli [30]): 1 | Selectivity Index (Klebsiella pneumoniae [35]): 2 | Selectivity Index (Klebsiella pneumoniae [37]): 2 | Selectivity Index (Klebsiella pneumoniae [44]): 4
